Rows were chosen to be rich in hits. Some 1.7% of all compounds tested hit in one or more screens of this group.
HNF4A DNA FP: change in binding of human HNF4 alpha to DNA. P41235. HNF4a-FITC DNA binding, fluorescence polarization, 1 h. activity change, % at 10 µM. 360,000 compounds, 0.3% hits. AID 1224865; in the data active = activity change above about 30%, passing the limit was not always enough
NR1D1 modulator: modulates human Rev-erb alpha binding to DNA; P20393; Rev-erbα–FITC-DNA binding, fluorescence polarization, 90 min; activity, % at 10 µM; 370,000 compounds, 0.79% hits; AID 1259318;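 active = activity above about 14%, limit read from the data; passing the limit was not always enough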;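 also: 0% = DMSO wells with 35 nM protein and 100% = DMSO wells with 750 nM protein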
CSN deneddyl inh: blocks human CSN-mediated cullin deneddylation; Purified CSN, SCF-Nedd8-OG deneddylation, fluorescence polarization; AID 651999; 360,000 compounds, 0.38% hits; inhibition, % at 12.5 µM;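 active = pattern-corrected inhibition above about 35%, with an unprinted fluorescence ratio check between 0.5 and 1.5, limit read from the data, passing the limit was not always enough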;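 also: 0% = enzyme with substrate and 100% = substrate without enzyme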
Target sequence (Q92905 whole entry, looked up, one chain of several): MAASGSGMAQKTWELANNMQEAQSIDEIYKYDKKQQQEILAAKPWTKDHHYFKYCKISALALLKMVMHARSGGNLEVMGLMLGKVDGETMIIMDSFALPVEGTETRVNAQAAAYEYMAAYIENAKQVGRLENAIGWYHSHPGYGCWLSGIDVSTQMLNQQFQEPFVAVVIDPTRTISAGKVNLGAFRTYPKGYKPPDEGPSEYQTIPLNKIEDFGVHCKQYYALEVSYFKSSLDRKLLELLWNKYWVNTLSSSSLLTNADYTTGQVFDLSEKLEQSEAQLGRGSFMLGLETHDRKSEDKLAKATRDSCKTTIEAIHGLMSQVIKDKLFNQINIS
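Assay system: purified human Csn5 enzyme expressed in HEK293T cells; Input: 0.24 nM Csn5 enzyme, final concentration; Reagent: 10 nM SCFSkp2-Nedd8OG; Compound dosing: 12.5 µM single point; Times: reaction 90 min, room temperature; Technique: fluorescence polarization readout.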
TPT1 inhibitor: blocks Candida albicans tRNA 2'-phosphotransferase; recombinant caTPT1, FP RNA substrate dephosphorylation; inhibition, % at 5 µM; 300,000 compounds, 0.81% hits;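 active = inhibition above the mean of all tested compounds plus 3 SD, set per screening campaign, cut at about 24% in these data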;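 also: plate controls were DMSO alone for no effect and ferristatin control at 100 nM for full effect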
* marks the source's active call; other numbers are inactive results; nt = no result shown; + = active, no number.

SMILES	HNF4A DNA FP	NR1D1 modulator	CSN deneddyl inh	TPT1 inhibitor
O=S1(=O)c2ccc(N3CCN(Cc4ccccc4F)CC3)cc2Oc2ccccc2CN1Cc1cn(Cc2cccc(C(F)(F)F)c2)nn1	nt	11	nt	nt
O=C(CNC(=O)c1sc2ccccc2c1Cl)NCc1ccc(F)cc1	0	10	-1	-1
CC1(C)CC(=O)N(CC(=O)N2CCN(c3ccc(F)cc3)CC2)c2ccccc2S1(=O)=O	nt	0	nt	nt
Cc1cc(C)c2c(CCl)cc(=O)oc2c1	0	-1	-2	-1
CCOc1cc(-c2cc(-c3ccccc3)nc(N)c2C#N)ccc1O	28*	4	1	0
Nc1ccc(Oc2c(Cl)cccc2Cl)nc1	4	1	37*	0
COc1ccc(C(=O)N2CCCC(CCC(=O)NCc3ccc(F)c(F)c3)C2)cc1F (centres undefined)	3	2	-3	0
C[C@@H]1[C@@H](c2ccccc2)OC(O)([C@H](Cc2ccccc2)NC(=O)OC(C)(C)C)CN1C (some centres undefined)	nt	0	nt	nt
CCOC(=O)C1=C(C(=O)OCC)C2N(Cc3ccc(Br)cc3)c3ccccc3[C@@]23C[C@@H](C(=O)OC)N(S(=O)(=O)c2ccc(Br)cc2)C3=N1 (some centres undefined)	nt	2	nt	nt
CN1[C@@H](Cc2ccccc2)COc2cccc(N3CCCC3)c2S1(=O)=O	nt	4	nt	nt
CC1CCN(c2c3c(nc4ncnn24)CCCC3)CC1	nt	7	nt	nt
Cc1ccc(NC(=S)Nc2cccc3cnccc23)cc1	4	6	31	-2
COc1ccc2c(c1)CCC1C2=NN(/C(C)=C/C(C)=O)C1c1cccc(F)c1 (centres undefined)	76*	6	15	14
Cc1cc(C=C2C(=O)c3ccccc3C2=O)c(C)n1-c1ccccc1	-35	5	6	20
COC(=O)C1=C(O)/C(=C\c2ccc(CNC(=O)C(=O)Nc3ccc(C)cc3)o2)N=C1C	0	-5	36*	-4
Cc1[nH]c(=O)[nH]c(=O)c1CSCC(=O)OCC(=O)Nc1ccccn1	-5	2	94*	-1
COc1cccc(CN(C)C(=O)[C@H]2O[C@@H](n3cnc4c(=O)[nH]c(N)nc43)[C@H](O)[C@@H]2O)c1	nt	1	nt	nt
CC(C)CCNC(=O)C1CCCN(C(=O)c2ccc3c(c2)NC(=O)CS3)C1 (centres undefined)	nt	6	nt	nt
Cn1c(=O)oc2cc(S(=O)(=O)N3CCN(c4ccc(F)cc4)CC3)ccc21	7	-11	18	16
C#CCOCCOCCOCCNc1nc(N2CCN(C(=O)CCCCCCCCCCNC(=O)[C@H](CCCCN)n3cc(CCO)nn3)CC2)nc(N2CCN(C(=O)CCCCCCCCCCNC(=O)[C@H](CCCN=C(N)N)n3cc(C[C@@H](C)CC)nn3)CC2)n1	164	nt	109*	5
O=C(CSc1nnc(-c2ccco2)o1)c1ccc[nH]1	-3	-7	38*	6
CCOc1ccc(/C(CCC(=O)O)=N/NC(=S)NC(C)C)cc1	-3	-2	-8	-2
O=S(=O)(c1ccc(F)cc1)N1CCc2ccccc21	76*	1	48*	-1
O=C1NC[C@H](CC2CCCCC2)N(CCC23CC4CC(CC(C4)C2)C3)C1=O	6	3	66*	nt
CCc1ccc2c(CN3CCC(C(=O)OC)CC3)cc(=O)oc2c1	84*	-5	-1	0
SMILES	HNF4A DNA FP	NR1D1 modulator	CSN deneddyl inh	TPT1 inhibitor
CS(=O)(=O)Nc1ccc(C2=NN(S(C)(=O)=O)C(c3ccc4c(c3)OCO4)C2)cc1 (centres undefined)	79*	1	11	4
CCOC(=O)[C@@]12CN(C(=O)OC(C)(C)C)CC=C1N(Cc1ccc(OC)cc1)C(=O)[C@H]2CC(=O)NCc1cccc(C(F)(F)F)c1	nt	3	nt	nt
Cc1ccc(Nc2nc(-c3ccc(C)cc3)c(CC(=O)O)s2)cc1	16	6	65*	9
CCNC(=O)CN(C1CCCCC1)S(=O)(=O)c1ccc(F)cc1	37*	3	4	0
COc1ccc(Cn2c(O)c(/C=N/NC(=O)c3cccnc3)c3ccccc3c2=O)cc1	44*	0	31	nt
COc1ccc(Oc2c(OC)cc(NCc3ccc(CN)cc3)c3ncccc23)cc1	-40	-25	42*	nt
C/C=C\C=C/C(=O)Nc1cccc(C2=NOC3(C2)C[C@@H](C(N)=O)N(C(=O)/C=C/C=C\C)C3)c1 (some centres undefined)	-41	nt	64*	5
c1cc2c3c(cccc3c1)NC1(CCCCC1)N2	44*	-16	3	-2
Cc1onc(-c2ccccc2)c1C(=O)Nc1ccccc1N1CCOCC1	0	1	-5	-2
Nn1c(SCC(=O)Nc2c(F)cc(F)cc2Br)nnc1C1CCCCC1	32	-5	108*	-1
O=C(O)CCc1ccc(-c2ccc(Br)cc2)n1-c1ccc(O)cc1	2	-3	39*	nt
Cc1ccc(NC(=O)CSc2nnc(CNC(=O)c3ccco3)n2C)cc1C	-2	0	43*	-1
O=S(=O)(c1ccc(Cl)cc1)N1CCc2ccccc21	93*	3	54*	0
Cc1cccc(NC(=O)C2CCCN2S(=O)(=O)c2cccnc2)c1C (centres undefined)	nt	-1	nt	nt
COc1ccc(-c2c(C#N)c(N)nc3sc(C(=O)c4ccc(C)cc4)c(N)c23)cc1	75*	2	15	8
CCc1ccc2c(c1)c1nc(C)sc1n2CC	-3	1	54*	3
Clc1ccc(C2=Nc3cc(Cl)ccc3OC2)cc1	68*	2	-9	2
COc1ccccc1Cc1c(-c2ccco2)nc2ccc(Cl)cn12	-3	-26	36*	nt
C=Cc1ccc(C(=O)N2CCC(n3nnc4ncccc43)CC2)cc1	nt	0	nt	nt
CN1c2ccccc2C(C)(C)C12C=Cc1cc(O)ccc1O2 (centres undefined)	35*	0	26	13
COc1cccc(CNC(=O)CN2CCCc3ccccc32)c1	nt	1	nt	nt
Cc1ccc(/C=c2\sc3nc(-c4cccs4)nn3c2=O)o1	1	-2	44*	9
O=C1c2ccccc2/C(=C\c2ccc(O[C@@H]3CCCCO3)cc2)N1c1ccccc1	nt	-5	nt	nt
CCOC(=O)C(=CNc1ccc2c(c1)c1ccccc1n2CC)C(=O)OCC	36*	1	1	-1
CCOC(=O)/C(=C\Nc1ccccc1C(F)(F)F)Sc1ncc(C(F)(F)F)cc1Cl	1	2	2	0
SMILES	HNF4A DNA FP	NR1D1 modulator	CSN deneddyl inh	TPT1 inhibitor
COc1ccc(Cn2cc3c(-c4ccc(F)cc4)nnc-3c3cc(OC)c(OC)cc32)cc1	11	5	23	11
Cc1nnc(-c2cccc(Br)c2)c2cn(-c3ccccc3)nc12	144	-3	-76	-2
O=[N+]([O-])c1ccc(N/N=C/c2sc(N3CCOCC3)nc2-c2ccccc2)c(S(=O)(=O)Nc2ccc(Cl)cc2)c1	59*	14	35	nt
CCOC(=O)c1cc2c(=Cc3ccc(N(C)C)cc3)c3ccccc3n2[n+]1C	57*	-2	19	nt
CC(C)CNc1cccc2c1S(=O)(=O)N(Cc1cccc(F)c1)[C@@H](C)[C@H](c1ccccc1)O2	nt	4	nt	nt
Cc1cc(C(=O)Nc2cccc(C(=O)O)c2)c(C)o1	0	6	0	2
Cc1[nH]c2ccccc2c1C(=O)CSc1nc2cc(S(=O)(=O)N3CCCCC3)ccc2o1	4	-1	100*	6

Source: PubChem BioAssay
